Molecules are shown by their SMILES.

Format in all cases: functional, cell-based
For experiment [1], the system named is H2981 cell line. Kind of experiment: Concentration resulting in 50% incorporation of [3H]thymidine compared to untreated control cells on H2981 human lung adenocarcinoma cells in the absence of Enterobacter cloacae P99 beta-lactamase (ECIbL). The following applies: H2981, 1 h. In a few lines:
(§1)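 H2981 cells in IMDM/10% FBS were seeded at 4000 or 8000 per well and left 18 h at 37 °C. Drug, ±EClbL, was given in RPMI/10% FBS over a concentration range for 1 h at 37 °C, then washed off and cells kept 18 h. [³H]thymidine (1 μCi/well) was pulsed 6 h (8000 cells) or 18 h (4000 cells).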

Experiment [2] relates to H2981 cell line. Kind of experiment: Concentration resulting in 50% incorporation of [3H]thymidine compared to untreated control cells on H2981 human lung adenocarcinoma cells in the presence of 10 ug/mL Enterobacter cloacae P99 beta-lactamase (ECIbL). The following applies: H2981, 1 h. In a few lines: as §1
In experiment [3] the test system is H2981 cell line. Kind of experiment: Bacillus cereus beta-lactamase (BCbL) enzyme concentration required to achieve an IC50 value of compound on H2981 lung adenocarcinoma cells. The following applies: Homo sapiens. The method in brief:
(§2)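 H2981 cells were plated at 4000 or 8000/well and allowed to adhere 18 h at 37 °C. Prodrug was held fixed at 1 μM while β-lactamase was titrated. After 1 h at 37 °C, cells were washed and incubated 18 h. A [³H]thymidine pulse (1 μCi/well) followed, 6 h or 18 h depending on seeding.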

Experiment [4] has as its system H2981 cell line. Kind of experiment: Concentration resulting in 50% incorporation of [3H]thymidine compared to untreated control cells on H2981 human lung adenocarcinoma cells in the presence of doxorubicin. The following applies: H2981, 1 h. The method in brief:
as §1

Experiment [5] deals with H2981 cell line. Kind of experiment: Escherichia coli TEM-1 beta-lactamase (ECbL) enzyme concentration required to achieve an IC50 value of compound on H2981 lung adenocarcinoma cells. The following applies: Homo sapiens. In a few lines: as §2
In experiment [6] the test system is H2981 cell line. Kind of experiment: Enterobacter cloacae P99 beta-lactamase (ECIbL) enzyme concentration required to achieve an IC50 value of compound on H2981 lung adenocarcinoma cells. Particulars: Homo sapiens. In a few lines:
as §2

Experiment [7] deals with H2981 cell line. Kind of experiment: Cytotoxicity on H2981 Human lung adenocarcinoma cells. The method in brief:
as §1

Consider `COc1cccc2c1C(=O)c1c(O)c3c(c(O)c1C2=O)C[C@@](O)(C(=O)CO)C[C@@H]3OC1CC(NC(=O)OCC2=C(C(=O)O)N3C(=O)[C@@H](NC(=O)CSC4OC(CO)C(O)C(O)C4O)[C@H]3SC2)C(O)C(C)O1` (some centres not stated), for which the IC50 turned out to be 2500 nM in the experiment with H2981 cell line [1]; 450 nM in the experiment with H2981 cell line [2]; 1.58 nM in the experiment with H2981 cell line [3]; 460 nM in the experiment with H2981 cell line [4]; 1.13 nM with H2981 cell line [5]; 0.13 nM in the experiment on H2981 cell line [6].
Turning to `COc1cccc2c1C(=O)c1c(O)c3c(c(O)c1C2=O)C[C@@](O)(C(=O)CO)C[C@@H]3OC1CC(NC(=O)OCC2=C(C(=O)O)N3C(=O)[C@@H](NC(=O)CCCC(=O)O)[C@H]3SC2)C(O)C(C)O1` (some centres not stated), the half-maximal inhibitory concentration (IC50) was determined as 21900 nM in the experiment with H2981 cell line [1]; 470 nM in the experiment with H2981 cell line [2]; 1.13 nM in the experiment with H2981 cell line [3]; 480 nM with H2981 cell line [4]; 6.5 nM in the experiment on H2981 cell line [5]; 0.039 nM in the experiment on H2981 cell line [6].
Consider `COc1cccc2c1C(=O)c1c(O)c3c(c(O)c1C2=O)C[C@@](O)(C(=O)CO)C[C@@H]3OC1CC(NC(=O)OCC2=C(C(=O)O)N3C(=O)[C@@H](NC(=O)Cc4ccccc4)[C@H]3SC2)C(O)C(C)O1` (some centres not stated), for which the 50% inhibitory concentration (IC50) stood at 7400 nM with H2981 cell line [1]; 750 nM with H2981 cell line [2]; 0.25 nM with H2981 cell line [3]; 550 nM with H2981 cell line [4]; 0.68 nM in the experiment on H2981 cell line [5]; 0.012 nM with H2981 cell line [6].
For `COc1cccc2c1C(=O)c1c(O)c3c(c(O)c1C2=O)C[C@@](O)(C(=O)CO)C[C@@H]3OC1CC(NC(=O)OCC2=C(C(=O)O)N3C(=O)[C@@H](NC(=O)Cc4cccs4)[C@H]3SC2)C(O)C(C)O1` (some centres not stated), the 50% inhibitory concentration (IC50) stood at 10300 nM in the experiment on H2981 cell line [1]; 550 nM with H2981 cell line [2]; 0.21 nM in the experiment on H2981 cell line [3]; 560 nM in the experiment with H2981 cell line [4]; 0.25 nM in the experiment on H2981 cell line [5]; 0.024 nM in the experiment on H2981 cell line [6].
For `COc1cccc2c1C(=O)c1c(O)c3c(c(O)c1C2=O)C[C@@](O)(C(=O)CO)C[C@@H]3OC1CC(NC(=O)OCC2=C(C(=O)O)N3C(=O)[C@@H](N)[C@H]3SC2)C(O)C(C)O1` (some centres not stated), the half-inhibitory concentration (IC50) worked out at 8200 nM in the experiment with H2981 cell line [1]; 430 nM in the experiment on H2981 cell line [2]; 24.9 nM with H2981 cell line [3]; 460 nM with H2981 cell line [4]; 185 nM in the experiment with H2981 cell line [5]; 9.86 nM with H2981 cell line [6].
Turning to `COc1cccc2c1C(=O)c1c(O)c3c(c(O)c1C2=O)C[C@@](O)(C(=O)CO)C[C@@H]3OC1CC(NC(=O)OCC2=C(C(=O)O)N3C(=O)[C@@H](NC(=O)C(c4ccccc4)S(=O)(=O)O)[C@H]3SC2)C(O)C(C)O1` (some centres not stated), the half-maximal inhibitory concentration (IC50) amounted to 14800 nM with H2981 cell line [1]; 470 nM with H2981 cell line [2]; 0.39 nM in the experiment with H2981 cell line [3]; 560 nM with H2981 cell line [4]; 22.7 nM with H2981 cell line [5]; 5.65 nM in the experiment on H2981 cell line [6].
Turning to `COc1cccc2c1C(=O)c1c(O)c3c(c(O)c1C2=O)C[C@@](O)(C(=O)CO)C[C@@H]3O[C@H]1C[C@H](N)[C@H](O)[C@H](C)O1` [DOXORUBICIN], in the experiment on H2981 cell line [7], the concentration for half-maximal inhibition (IC50) was 500 nM.

(Values after ChEMBL document CHEMBL1128301, “Cephalosporin derivatives of doxorubicin as prodrugs for activation by monoclonal antibody-beta-lactamase conjugates” (J Med Chem, 1995).)
